Results on 5 molecules are retold here after ChEMBL document CHEMBL4043283, “Discovery and Preclinical Development of IIIM-290, an Orally Active Potent Cyclin-Dependent Kinase Inhibitor” (J Med Chem, 2018).

Broadly, the inhibition is the percentage by which the read-out fell short of the control. Usually pIC50 stands for the negative decadic logarithm of the IC50, by convention in mol/L. Broadly, the GI50 is the concentration at which growth is held to half of that of the control. A lower GI50 goes with more potent growth inhibition.

pIC50: −log10 of the molar value.

Assay [1] addresses CDK2/Cyclin A2 (Homo sapiens) (UniProt P24941+P20248). Nature of the assay: Inhibition of CDK2/cyclin A (unknown origin) at 0.5 uM using histone H1 as substrate after 30 mins in presence of [33P]-gamma-ATP by filter binding assay relative to control. In kind it is protein-complex assay.
In assay [2] the target is CDK9/cyclin T1 (Homo sapiens) (UniProt O60563+P50750). Kind of assay: Inhibition of CDK9/cyclin T1 (unknown origin) at 0.5 uM using YSPTSPSYSPTSPSYSPTSPKKK as substrate after 30 mins in presence of [33P]-gamma-ATP by filter binding assay relative to control. In kind it is protein-complex assay.
Assay [3] concerns HL-60. Nature of the assay: Growth inhibition of human HL60 cells at 10 uM after 48 hrs by MTT assay relative to control. To be noted: HL-60, 48 h, read-out: GI. In kind it is functional. An outline of the steps: (§1)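 Single-concentration primary screen at 10 μM by MTT assay. Cells were NCI-sourced cancer lines grown in appropriate medium at 37 °C, 95% humidity, 5% CO2. Growth inhibition is expressed relative to control.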
On the technique in general: Tetrazolium dyes change colour on reduction, which living cells bring about.

Assay [4] has as its system PC-3. Kind of assay: Growth inhibition of human PC3 cells at 10 uM after 48 hrs by MTT assay relative to control. In kind it is functional. The following applies: PC-3, 48 h, read-out: GI. An outline of the steps: as §1
Assay [5] has as its system MIA PaCa-2. Kind of assay: Growth inhibition of human MIAPaCa2 cells at 10 uM after 48 hrs by MTT assay relative to control. In kind it is functional. To be noted: MIA PaCa-2, 48 h, read-out: GI. An outline of the steps:
as §1

The subject of assay [6] is MCF7. Nature of the assay: Growth inhibition of human MCF7 cells at 10 uM after 48 hrs by MTT assay relative to control. In kind it is functional. The following applies: MCF7, 48 h, read-out: GI. An outline of the steps:
as §1

Assay [7] has as its system Caco-2. Kind of assay: Growth inhibition of human Caco2 cells at 10 uM after 48 hrs by MTT assay relative to control. In kind it is functional. To be noted: Caco-2, 48 h, read-out: GI. An outline of the steps:
as §1

A further assay deals with CDK2/Cyclin A2 (Homo sapiens, UniProt P24941). Nature of the assay: Inhibition of CDK2/cyclin A (unknown origin) using histone H1 as substrate after 30 mins in presence of [33P]-gamma-ATP by filter binding assay. In kind it is protein-complex assay.
Another assay deals with CDK9/cyclin T1 (Homo sapiens, UniProt P50750). Kind of assay: Inhibition of CDK9/cyclin T1 (unknown origin) using YSPTSPSYSPTSPSYSPTSPKKK as substrate after 30 mins in presence of [33P]-gamma-ATP by filter binding assay. In kind it is protein-complex assay.
Assay [8] concerns HL-60. Kind of assay: Growth inhibition of human HL60 cells after 48 hrs by MTT assay. In kind it is functional. The following applies: HL-60, 48 h. An outline of the steps: (§2)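 Cancer cell lines sourced from the National Cancer Institute (USA). Cells kept in appropriate growth medium at 37 °C, 95% humidity, 5% CO2. Antiproliferation read by tetrazolium (MTT) assay. GI50 values were determined only for compounds selected after an initial single-concentration screen.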

For assay [9], the system named is PC-3. Kind of assay: Growth inhibition of human PC3 cells after 48 hrs by MTT assay. In kind it is functional. To be noted: PC-3, 48 h. An outline of the steps: as §2
Assay [10] concerns MIA PaCa-2. Kind of assay: Growth inhibition of human MIAPaCa2 cells after 48 hrs by MTT assay. To be noted: MIA PaCa-2, 48 h. In kind it is functional. An outline of the steps: as §2
For assay [11], the system named is MCF7. Kind of assay: Growth inhibition of human MCF7 cells after 48 hrs by MTT assay. In kind it is functional. The following applies: MCF7, 48 h. An outline of the steps: as §2
For assay [12], the system named is Caco-2. Nature of the assay: Growth inhibition of human Caco2 cells after 48 hrs by MTT assay. In kind it is functional. The following applies: Caco-2, 48 h. An outline of the steps: as §2
A further assay is filed under the species Homo sapiens. Kind of assay: Selectivity ratio of IC50 for CDK2/cyclin A (unknown origin) to IC50 for CDK9/cyclin T1 (unknown origin).

Chain of CDK9/cyclin T1 (O60563 whole entry): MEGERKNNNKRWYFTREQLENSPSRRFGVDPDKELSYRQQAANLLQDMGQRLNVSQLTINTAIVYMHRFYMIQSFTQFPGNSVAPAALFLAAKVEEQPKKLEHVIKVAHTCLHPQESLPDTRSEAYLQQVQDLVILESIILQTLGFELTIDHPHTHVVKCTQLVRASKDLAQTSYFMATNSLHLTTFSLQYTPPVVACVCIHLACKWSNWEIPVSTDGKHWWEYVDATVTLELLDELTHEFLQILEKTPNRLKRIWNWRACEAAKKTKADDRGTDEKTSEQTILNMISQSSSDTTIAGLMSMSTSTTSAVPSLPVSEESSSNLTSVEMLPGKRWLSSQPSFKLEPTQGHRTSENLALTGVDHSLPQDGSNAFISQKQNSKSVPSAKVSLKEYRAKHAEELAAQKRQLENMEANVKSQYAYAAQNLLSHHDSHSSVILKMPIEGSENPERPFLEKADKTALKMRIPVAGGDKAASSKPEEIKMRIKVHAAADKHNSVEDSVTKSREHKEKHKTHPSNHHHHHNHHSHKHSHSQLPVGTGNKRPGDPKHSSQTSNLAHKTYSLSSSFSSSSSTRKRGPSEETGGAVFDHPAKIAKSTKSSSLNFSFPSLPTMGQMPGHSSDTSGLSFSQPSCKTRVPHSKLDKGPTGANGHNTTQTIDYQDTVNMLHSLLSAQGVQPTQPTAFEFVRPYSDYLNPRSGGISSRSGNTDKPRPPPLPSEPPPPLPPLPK
Chain of CDK9/cyclin T1 (P50750 whole entry): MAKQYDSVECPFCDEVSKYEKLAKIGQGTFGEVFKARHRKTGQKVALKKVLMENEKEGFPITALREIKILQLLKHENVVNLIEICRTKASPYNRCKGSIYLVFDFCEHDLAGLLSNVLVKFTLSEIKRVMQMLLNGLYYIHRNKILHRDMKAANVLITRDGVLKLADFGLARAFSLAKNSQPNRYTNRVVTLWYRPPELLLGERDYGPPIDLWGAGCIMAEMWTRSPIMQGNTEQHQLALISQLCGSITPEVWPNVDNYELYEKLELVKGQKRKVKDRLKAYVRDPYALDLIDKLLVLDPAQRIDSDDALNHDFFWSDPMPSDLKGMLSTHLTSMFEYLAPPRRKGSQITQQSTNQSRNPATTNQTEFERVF

`CN1CC[C@H](c2c(O)cc(O)c3c(=O)cc(/C=C/c4ccc(Cl)cc4)oc23)[C@H](O)C1`: the inhibition worked out at 2% in [1] and 71% in assay [2]. The inhibition of growth at 10 µM in the assay on HL-60 [3] was found to be 58%; in the assay on PC-3 [4], 12%; in the assay with MIA PaCa-2 [5] it was 88%; with MCF7 [6] it was 10%; in the assay with Caco-2 [7] it was 70%. The pIC50 was 5.48 on CDK2/Cyclin A2 and 6.51 at CDK9/cyclin T1. Besides, the GI50 in the assay with HL-60 [8] turned out to be 8 µM; with PC-3 [9], 31 µM; with MIA PaCa-2 [10] it was 2 µM; in the assay on MCF7 [11] it was 49 µM; in the assay with Caco-2 [12], 5.6 µM. Further, the Ratio IC50 in the assay listed under Homo sapiens was 10.
For the molecule `CN1CC[C@H](c2c(O)cc(O)c3c(=O)cc(/C=C/c4cccc(Cl)c4)oc23)[C@H](O)C1`, the inhibition turned out to be 5% in assay [1] and 53% in assay [2]. Also, the inhibition of growth at 10 µM is 35% with HL-60 [3]; 53% with PC-3 [4]; 52% with MIA PaCa-2 [5]; 82% in the assay on MCF7 [6]; 55% in the assay with Caco-2 [7]. Further, the pIC50 on CDK2/Cyclin A2 was 5.52; on CDK9/cyclin T1, 6.55. Also, the GI50 in the assay on HL-60 [8] was found to be 20 µM; with PC-3 [9], 10 µM; in the assay on MIA PaCa-2 [10], 10 µM; in the assay with MCF7 [11] it was 2 µM; in the assay on Caco-2 [12] it was 9 µM. Besides, the Ratio IC50 in the assay listed under Homo sapiens is 10.
Consider `CN1CC[C@H](c2c(O)cc(O)c3c(=O)cc(/C=C/c4c(F)c(F)c(F)c(F)c4F)oc23)[C@H](O)C1`, for which the inhibition in assay [1] is 42%; in [2], 92%. Also, the inhibition of growth at 10 µM was 80% with HL-60 [3]; 82% in the assay with PC-3 [4]; 89% with MIA PaCa-2 [5]; 64% in the assay on MCF7 [6]; 59% in the assay with Caco-2 [7]. Besides, the pIC50 on CDK2/Cyclin A2 was 6.22; at CDK9/cyclin T1 it was 7.94. The GI50 in the assay on HL-60 [8] amounted to 3 µM; with PC-3 [9], 2 µM; with MIA PaCa-2 [10], 1 µM; in the assay with MCF7 [11], 8 µM; in the assay on Caco-2 [12], 8 µM. The Ratio IC50 in the assay listed under Homo sapiens was 52.
`CN1CC[C@H](c2c(O)cc(O)c3c(=O)cc(/C=C/c4ccccc4)oc23)[C@H](O)C1`: the inhibition in assay [1] amounted to 5.2%; in assay [2], 66%. Besides, the inhibition of growth at 10 µM is 91% in the assay with HL-60 [3]; 10% with PC-3 [4]; 87% in the assay on MIA PaCa-2 [5]; 8% with MCF7 [6]; 72% in the assay with Caco-2 [7]. Also, the pIC50 at CDK2/Cyclin A2 is 6.03; on CDK9/cyclin T1 it was 7.18. Further, the GI50 with HL-60 [8] came out at 1 µM; in the assay with PC-3 [9], 58 µM; with MIA PaCa-2 [10], 2 µM; with MCF7 [11], 31 µM; in the assay with Caco-2 [12] it was 3.7 µM.
For the molecule `CN1CC[C@H](c2c(O)cc(O)c3c(=O)cc(/C=C/c4ccccc4F)oc23)[C@H](O)C1`, the inhibition in assay [1] amounted to 9%; in [2], 60%. Besides, the inhibition of growth at 10 µM in the assay with HL-60 [3] worked out at 62%; in the assay with PC-3 [4], 25%; in the assay on MIA PaCa-2 [5], 60%; in the assay on MCF7 [6] it was 62%; in the assay with Caco-2 [7], 68%. In addition, the figures for the pIC50 at CDK2/Cyclin A2 and on CDK9/cyclin T1 were 5.82 and 6.59, respectively. In addition, the GI50 with HL-60 [8] came out at 8 µM; in the assay with PC-3 [9], 20 µM; in the assay on MIA PaCa-2 [10] it was 3 µM; in the assay with MCF7 [11], 8 µM; in the assay on Caco-2 [12] it was 7 µM.
